Assay results reported in PMC6198128 (Redox Biology, 2018).
Where “and” joins values, the source holds several entries; their conditions need not be identical. Equal values may be shown once. Read-outs that look alike come from different tables or passages of the source.

Experiments:
HL-60 cells [1] = format: cell-based, human; conditions: for effect of pretreatment on complex-induced apoptosis: HL-60, 2 h pretreatment (5 mM NAC or 5 µM inhibitor), then 4 µM complex for 48 h; for apoptotic cells (annexin V-FITC/PI): HL-60, 24 and 48 h, p < 0.05, DOX 2 µM, OXA 2.5 µM
HL-60 cells [2] = format: cell-based, human
[3] = system: K-562 (human chronic myelogenous leukemia); experiment: Alamar blue cytotoxicity assay, K-562; format: cell-based; conditions: read-out: IC50 in µM
HL-60 cells [4] = experiment: Mitochondrial transmembrane potential; format: cell-based, human; conditions: HL-60, rhodamine 123, 24 h, p < 0.05; DOX 2 µM, OXA 2.5 µM
In short: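 HL-60 cells were grown in RPMI-1640 with 10% FBS, 2 mM L-glutamine and 50 µg/mL gentamycin at 37 °C, 5% CO2. After treatment, cells were loaded with rhodamine 123 (5 µg/mL) for 15 min at 37 °C in the dark and washed in saline.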

B16-F10 (mouse melanoma) = experiment: Alamar blue cytotoxicity assay, B16-F10; format: cell-based; conditions: read-out: IC50 in µM
[5] = system: HL-60 (human promyelocytic leukemia); experiment: Alamar blue cytotoxicity assay, HL-60; format: cell-based; conditions: read-out: IC50 in µM
[6] = system: MCF-7 (human breast carcinoma); experiment: Alamar blue cytotoxicity assay, MCF-7; format: cell-based; conditions: read-out: IC50 in µM
[7] = system: HCT116 (human colon carcinoma); experiment: Alamar blue cytotoxicity assay, HCT116; format: cell-based; conditions: read-out: IC50 in µM
[8] = system: HSC-3 (human oral squamous cell carcinoma); experiment: Alamar blue cytotoxicity assay, HSC-3; format: cell-based; conditions: read-out: IC50 in µM
[9] = system: PBMC (human peripheral blood mononuclear cells); experiment: Alamar blue cytotoxicity assay, PBMC; format: cell-based; conditions: 72 h, read-out: IC50 in µM
[10] = system: HepG2 (human hepatocellular carcinoma); experiment: Alamar blue cytotoxicity assay, HepG2; format: cell-based; conditions: read-out: IC50 in µM
[11] = system: SCC-9 (human oral squamous cell carcinoma); experiment: Alamar blue cytotoxicity assay, SCC-9; format: cell-based; conditions: Homo sapiens, SCC-9, 72 h, read-out: IC50 in µM
calf thymus DNA (ctDNA) = experiment: DNA intercalation assay; format: binding; conditions: cell-free, 15 µg/mL ctDNA, 1.5 µM ethidium bromide; complex 5, 10 and 20 µM; doxorubicin 10 µM
In short: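 Ethidium bromide displacement from calf thymus DNA in saline: 15 µg/mL ctDNA, 1.5 µM ethidium bromide, test compound at 5, 10 and 20 µM. Vehicle (0.1% DMSO) was the negative control and doxorubicin (10 µM) the positive control. Fluorescence was read at excitation 320 nm and emission 600 nm. Lower fluorescence was taken as intercalation.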

[12] = system: MRC-5 (human lung fibroblast); experiment: Alamar blue cytotoxicity assay, MRC-5; format: cell-based; conditions: read-out: IC50 in µM
HL-60 cells [13] = experiment: Internucleosomal DNA fragmentation and cell cycle distribution; format: cell-based, human
In short: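 After 24 or 48 h treatment, HL-60 cells were permeabilized and stained with propidium iodide, and DNA content was measured by flow cytometry. 10^4 events were recorded per sample with debris excluded. Sub-G0/G1 was taken as internucleosomal DNA fragmentation, alongside G0/G1, S and G2/M fractions. Doxorubicin and oxaliplatin were positive controls; ANOVA with Student–Newman–Keuls test.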

caspase-3 in HL-60 cells = experiment: Caspase-3 colorimetric activation assay; format: cell-based, human; conditions: HL-60, DEVD-pNA substrate, 48 h, p < 0.05; DOX 2 µM
In short: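 HL-60 cells were treated with test compound and lysed, and caspase-3 activity was read with a colorimetric kit using DEVD-pNA substrate, with absorbance at 405 nm. Total protein was measured by Bradford, and activity was expressed as specific activity per 10 mg protein. Data are mean ± S.E.M., with ANOVA and Student–Newman–Keuls test (p < 0.05) against vehicle.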

HL-60 cells [14] = experiment: Morphological analysis; format: cell-based, human; conditions: 24 and 48 h, DOX 2 µM, OXA 2.5 µM; for cell morphology: HL-60, May-Grunwald-Giemsa; for forward light scatter (FSC) / side scatter (SCC): HL-60, flow cytometry
In short: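 HL-60 cells were treated for 24 and 48 h, then stained with May-Grunwald-Giemsa and examined by light microscopy. In parallel, forward and side light scatter were quantified by flow cytometry, recording 10^4 events per sample with debris excluded. Vehicle was the negative control, with doxorubicin and oxaliplatin as positive controls.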

[15] = system: eight cancer cell lines (HL-60, K-562, HCT116, MCF-7, HepG2, HSC-3, SCC-9 and B16-F10); experiment: Alamar blue cytotoxicity assay, panel of cancer cell lines; format: cell-based; conditions: not cytotoxic at the concentrations tested, 72 h
In short: (§1)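 Human and mouse cell lines plus primary human PBMC (donor informed consent) grown in RPMI-1640 with 10% FBS, 2 mM L-glutamine and 50 μg/mL gentamycin at 37 °C, 5% CO2. Cells were mycoplasma-checked and >90% trypan-blue viable at start. Vehicle served as negative control; doxorubicin, oxaliplatin and piplartine were positive controls. Effect was taken as % of control absorbance, with IC50 and 95% CI from nonlinear regression.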

[16] = system: non-cancer cells (MRC-5 and PBMC); experiment: Alamar blue cytotoxicity assay, non-cancer cells; format: cell-based, human; conditions: not cytotoxic at the concentrations tested, 72 h
In short: as §1

[17] = HL-60, 2 µM, 24 h of incubation
[18] = HL-60, 2 µM, 48 h of incubation
[19] = HL-60, 2.5 µM, 24 h of incubation
[20] = HL-60, 2.5 µM, 48 h of incubation

Compound	effect of pretreatment on complex-induced apoptosis (HL-60 cells [1])	reduction of the number of viable cells (HL-60 cells [2])	IC50 ([3]; Homo sapiens, K562, 72 h) [µM]	mitochondrial transmembrane potential (HL-60 cells [4])	IC50 (B16-F10 (mouse melanoma); Mus musculus, B16-F10, 72 h) [µM]	IC50 ([5]; Homo sapiens, HL-60, 72 h) [µM]	IC50 ([6]; Homo sapiens, MCF7, 72 h) [µM]	apoptotic cells (annexin V-FITC/PI) (HL-60 cells [1])	IC50 ([7]; Homo sapiens, HCT-116, 72 h) [µM]	IC50 ([8]; Homo sapiens, HSC-3, 72 h) [µM]	IC50 ([9]; Homo sapiens, PBMC) [µM]	IC50 ([10]; Homo sapiens, HepG2, 72 h) [µM]	IC50 [11] [µM]	IC50 ([12]; Homo sapiens, MRC5, 72 h) [µM]	cell morphology (HL-60 cells [14])	forward light scatter (FSC) (HL-60 cells [14])	side scatter (SCC) (HL-60 cells [14])	other results
N#CC(=C(/N)Sc1ccccc1N)/C(C#N)=C(/N)Sc1ccccc1N [U-0126]	reduced the complex-induced apoptosis																	
COc1cccc2c1C(=O)c1c(O)c3c(c(O)c1C2=O)C[C@@](O)(C(=O)CO)C[C@@H]3O[C@H]1C[C@H](N)[C@H](O)[C@H](C)O1 [DOX, Doxorubicin]		57.1% and 87.9%	0.3	reduced the mitochondrial transmembrane potential	0.1	0.3	1.1	increase in apoptotic cells	0.1	0.3	5.1	0.1	0.5	1.5	cell shrinkage, chromatin condensation and nuclear fragmentation	decrease in FSC	transient increase in SCC	ethidium bromide fluorescence (displacement from ctDNA) (calf thymus DNA (ctDNA)): reduced the fluorescence intensity of ethidium bromide; DNA content (%) G0/G1 (HL-60 cells [13]; [17]): 19.9 ± 2.5 %; DNA content (%) G2/M (HL-60 cells [13]; [17]): 8.9 ± 1.5%; DNA content (%) S (HL-60 cells [13]; [17]): 6.6 ± 1.6 %; DNA content (%) Sub-G0/G1 (HL-60 cells [13]; [17]): 57.2 ± 2.5 %; DNA content (%) G0/G1 (HL-60 cells [13]; [18]): 21.9 ± 3.0 %; DNA content (%) G2/M (HL-60 cells [13]; [18]): 3.8 ± 0.9 %; DNA content (%) S (HL-60 cells [13]; [18]): 6.5 ± 0.6 %; DNA content (%) Sub-G0/G1 (HL-60 cells [13]; [18]): 65.5 ± 2.8 %; caspase-3 activation (caspase-3 in HL-60 cells): caused caspase-3 activation
O=C1[O][Pt]2([NH][C@@H]3CCCC[C@H]3[NH]2)[O]C1=O [OXA, oxaliplatin]		35.6% and 67.7%		reduced the mitochondrial transmembrane potential				increase in apoptotic cells							cell shrinkage, chromatin condensation and nuclear fragmentation	decrease in FSC	transient increase in SCC	IC50 ([3]; K-562, alamar blue, 72 h): 1 µM; IC50 (B16-F10 (mouse melanoma); B16-F10, alamar blue, 72 h): 2.2 µM; IC50 ([5]; HL-60, alamar blue, 72 h): 0.6 µM; IC50 ([6]; MCF-7, alamar blue, 72 h): 5.7 µM; IC50 ([7]; HCT116, alamar blue, 72 h): 4.1 µM; IC50 ([8]; HSC-3, alamar blue, 72 h): 3.1 µM; IC50 ([9]; PBMC non-cancer cells, alamar blue): 9.4 µM; IC50 ([10]; HepG2, alamar blue, 72 h): 2.2 µM; IC50 ([12]; MRC-5 non-cancer cells, alamar blue, 72 h): 1.3 µM; DNA content (%) G0/G1 (HL-60 cells [13]; [19]): 29.1 ± 2.4 %; DNA content (%) G2/M (HL-60 cells [13]; [19]): 28.1 ± 2.6 %; DNA content (%) S (HL-60 cells [13]; [19]): 12.6 ± 2.5%; DNA content (%) Sub-G0/G1 (HL-60 cells [13]; [19]): 20.7 ± 2.9 %; DNA content (%) G0/G1 (HL-60 cells [13]; [20]): 42.9 ± 2.8%; DNA content (%) G2/M (HL-60 cells [13]; [20]): 23.4 ± 2.6 %; DNA content (%) S (HL-60 cells [13]; [20]): 13.2 ± 0.8%; DNA content (%) Sub-G0/G1 (HL-60 cells [13]; [20]): 24.8 ± 1.9 %; cell cycle effect (HL-60 cells [13]; HL-60, 2.5 µM, p < 0.05): cell cycle arrest at the phase G2/M
O=[N+]([O-])c1ccc(-c2nc(-c3ccncc3)c(-c3ccc(F)cc3)[nH]2)cc1 [PD 169316]	reduced the complex-induced apoptosis																	
COc1cc(/C=C/C(=O)N2CCC=CC2=O)cc(OC)c1OC [PIP, Piplartine]			18.6		10.6	14.1	10.3		5.4	14.1	34.2	6.3	16.5	17.3				
[Cl][Pt][Cl].c1ccc(P(c2ccccc2)c2ccccc2)cc1.c1ccc(P(c2ccccc2)c2ccccc2)cc1 [cis-[PtCl2(PPh3)2]]																		IC50 [15]: > 31.6 µM; IC50 [16]: > 31.6 µM
